From ChEMBL document CHEMBL1139826, “Synthesis, biological activity, and SAR of antimycobacterial 2- and 8-substituted 6-(2-furyl)-9-(p-methoxybenzyl)purines” (Bioorg Med Chem, 2007)
≈ marks a conversion by molar mass, not a printed value.

What was measured:
Staphylococcus aureus = test: Antimicrobial activity against Staphylococcus aureus ATCC 25923; type: functional
Escherichia coli = test: Antimicrobial activity against Escherichia coli ATCC 25922; type: functional
[1] = Selectivity index, ratio of IC50 for Vero cells to MIC of Mycobacterium tuberculosis H37Rv; type: functional
[2] = test system: Mycobacterium tuberculosis; test: Antimicrobial activity against Mycobacterial tuberculosis ATCC 27294 at […]; type: functional
Vero = test: Cytotoxicity against Vero cells; type: cell-based; conditions: Chlorocebus sabaeus
In short: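 IC50 was measured in VERO mammalian cells, and only for compounds that met the M. tuberculosis MIC cutoff for follow-up. A selectivity index was then calculated as the VERO IC50 divided by the Mtb MIC.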

Row | SMILES | Ratio [1] [µg/mL] | inhibition at […] [2] [%] | further results
1 | COc1ccc(Cn2cnc3c(-c4ccco4)nc(Cl)nc32)cc1 | >26 |  | MIC (Staphylococcus aureus): > 32 µg/mL; MIC (Escherichia coli): > 32 µg/mL
2 | COc1ccc(Cn2cnc3c(-c4ccco4)nc(Oc4ccccc4)nc32)cc1 |  | 72 | 
3 | COc1ccc(Cn2cnc3c(-c4ccco4)nc(SC)nc32)cc1 | 3.9 |  | IC50 (Vero): 3.05 µg/mL (≈ 8.65 µM)
4 | COc1ccc(Cn2cnc3c(-c4ccco4)nc(N(C)C)nc32)cc1 |  | 34 | 
5 | COc1ccc(Cn2cnc3c(-c4ccco4)ncnc32)cc1 | >40 |  | 
